The text below walks through data of ChEMBL document CHEMBL1687916, “Non-nucleoside inhibitors of human adenosine kinase: synthesis, molecular modeling, and biological studies” (J Med Chem, 2011).

Each structure is given as a SMILES string. Active and inactive are the calls of the source. No cut-off for these calls is given here.

The IC50 is the concentration that gives 50% inhibition. By GI50 is commonly meant the concentration giving 50% growth inhibition. High values mean lower sensitivity of the cells, low ones greater sensitivity of the cells. As usually defined, the inhibition is the change of the read-out against control, counted positive when it falls. Read a low inhibition as a weak effect.

A short description of data set [1]: Metabolic stability of the compound in human HeLaS3 cell crude extract assessed as compound degradation measured upto 20 hrs pretreated at 40 uM for 3 days. To be noted: hela s3, 20 h. It counts as ADME, cell-based. In a few lines:
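HeLaS-3 cells cultured 3 days with 40 μM compound added fresh every 24 h; crude extract prepared by hypotonic Hepes buffer lysis, dounce homogenization and 10000g spin. Compound (1 mM) was incubated in extract at 37 C for 0, 1, 5 and 20 h, then lyophilized and extracted twice with cold MeOH. Remaining compound was quantified by reverse-phase HPLC.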

In data set [2] the test system is NIH3T3. Kind of data set: Cytotoxicity against mouse 3T3 cells by phenyltetrazolium bromide assay. It counts as functional, cell-based. In a few lines: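 Murine 3T3 fibroblasts; proliferation measured by MTT assay, with IC50 reported. Each value is the mean of three determinations; Student's t test, p < 0.05.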
The subject of data set [3] is K562. Kind of data set: Growth inhibition of human K562 cells after 7 days by Burker cell counter. It counts as functional. To be noted: K562, 168 h. In a few lines:
(§1)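 K562 cells in RPMI 1640 with 10% fetal calf serum, seeded at 5000 cells/mL and held 15 h at 37 C in 5% CO2. Serial compound dilutions were added and cells incubated 7 days. Aliquots were mixed with 0.5% trypan blue; unstained and blue cells were counted on a Bürker chamber. Triplicate points, each count averaged from four determinations.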

The subject of data set [4] is HL-60. Kind of data set: Induction of apoptosis in human HL60 cells assessed as DNA content at 100 uM after 48 hrs by flow cytometry relative to vehicle-treated. It counts as functional. The method, boiled down: (§2)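 HL-60 cells treated with vehicle (0.1% DMSO) or 25-100 μM compound for 24, 48 or 72 h, harvested by centrifugation, PI-stained for 30 min at 37 C in the dark, and analysed by flow cytometry (10 000 gated events). Cells with under 2N DNA content were scored apoptotic. Three independent experiments.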
On the technique in general: Flow cytometry measures light scatter and fluorescence of single cells or particles in a stream.

Data set [5] deals with HeLa S3. Description: Cytostatic activity against human HeLaS3 cells at 40 uM after 24 to 48 hrs compound added for every 24 hrs. It counts as functional, cell-based. In a few lines:
(§3)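 Cells (8 × 10^4) grown at 37 C in DMEM with 10% fetal calf serum, 5 mM L-glutamine and 50 μg/mL gentamycin, with or without 40 μM compound for 3 days. Medium and compound were replaced daily. Cultures were counted every day after trypsinization.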

The subject of data set [6] is HeLa S3. Description: Inhibition of DNA syntheses in human HeLaS3 cells assessed as [3H]thymidine incorporation at 50 uM after 40 mins by scintillation counter. It counts as functional, cell-based. The method, boiled down: (§4)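 HeLaS-3 cells grown in DMEM with fetal calf serum, trypsinized, and resuspended at 10^6 cells/mL in serum-free DMEM at 37 C with 0, 10 or 50 μM compound plus 5 μCi [3H]thymidine (25 Ci/mmol) or [3H]uridine (22 Ci/mmol). Samples at 0-40 min were spotted on GF/C filters, washed in 5% TCA and ethanol, and acid-precipitable radioactivity counted. Mean of three determinations.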

Data set [7] addresses Adenosine kinase (Homo sapiens, UniProt P55263). Kind of data set: Inhibition of human adenosine kinase. To be noted: read-out: IC50.
For data set [8], the system named is HeLa S3. Description: Inhibition of RNA syntheses in human HeLaS3 cells assessed as inhibition of [3H]uridine incorporation after 40 mins by scintillation counter. It counts as functional, cell-based. The method, boiled down:
as §4

In data set [9] the test system is HeLa S3. Description: Inhibition of DNA syntheses in human HeLaS3 cells assessed as [3H]thymidine incorporation at 10 uM after 40 mins by scintillation counter. It counts as functional, cell-based. In a few lines:
as §4

The subject of data set [10] is HeLa S3 (Homo sapiens). Description: Growth inhibition of human HeLaS-3 cells pretreated for 2 days measured after 24 hrs of compound wash out by Burker cell counter.
The test system of data set [11] is HL-60. Kind of data set: Induction of apoptosis in human HL60 cells assessed as DNA content at 50 uM after 24 hrs by flow cytometry relative to vehicle-treated control. It counts as functional. In a few lines:
as §2

A short description of data set [12]: Cellular permeability in human HeLaS3 cells assessed as level of [3H]AMP produced at 2.5 to 25 uM by scintillation counter. Particulars: hela s3, 25 µM. It counts as ADME, cell-based. The method, boiled down: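 HeLaS-3 cells grown in DMEM with fetal calf serum at 37 C, trypsinized, then resuspended at 10^6 cells/mL in serum-free DMEM with compound and 3 μCi [3H]Ado (25 Ci/mmol) at 37 C. Samples taken at 0, 10, 20, 30 and 40 min were spotted on DE-81 filters and washed. [3H]AMP was measured by scintillation counting. Mean of three determinations.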

Data set [13] deals with K562. Kind of data set: Cytotoxicity against human K562 cells assessed as dead cells after 7 days by Burker cell counter. It counts as functional, cell-based. The method, boiled down:
as §1

The target in data set [14] is T1, Adenosine deaminase (Bos taurus) (UniProt P56658).
T1 sequence (whole entry): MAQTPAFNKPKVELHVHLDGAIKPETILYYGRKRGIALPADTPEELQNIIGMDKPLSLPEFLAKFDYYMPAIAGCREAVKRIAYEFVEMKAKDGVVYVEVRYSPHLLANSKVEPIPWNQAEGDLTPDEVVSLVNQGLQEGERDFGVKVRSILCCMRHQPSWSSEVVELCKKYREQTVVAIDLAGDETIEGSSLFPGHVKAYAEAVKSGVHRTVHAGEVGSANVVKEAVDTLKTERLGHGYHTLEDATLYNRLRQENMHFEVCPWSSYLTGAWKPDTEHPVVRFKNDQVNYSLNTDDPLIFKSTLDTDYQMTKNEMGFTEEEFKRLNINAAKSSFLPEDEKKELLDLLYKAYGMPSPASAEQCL
Kind of data set: Inhibition of bovine ADA at 100 uM by spectrophotometric analysis. In a few lines: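 Adenosine deaminase assayed at 30 C with 50 μM Ado, 50 mM potassium phosphate pH 7.2 and 0.3 nM enzyme. Deamination was followed as A262 change over 2 min. Compound tested at 100 μM, with DMSO at most 4% final and a substrate-free blank. Percent inhibition from two determinations in triplicate.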

For data set [15], the system named is HL-60. Kind of data set: Cytotoxicity against human HL60 cells after 72 hrs. To be noted: HL-60, 72 h. It counts as functional, cell-based. The method, boiled down:
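HL-60 cells (40 000/well) in RPMI-1640 with 10% FBS and penicillin/streptomycin, seeded for 24 h, then exposed to vehicle (0.1% DMSO) or a concentration range for 72 h. AlamarBlue (10% v/v) was added for 4.5 h at 37 C and fluorescence read at ex 544/em 590 nm. Viability is relative to vehicle control; IC50 from dose-response curves; three independent experiments.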

Data set [16] deals with HL-60. Kind of data set: Induction of apoptosis in human HL60 cells assessed as DNA content at 100 uM after 24 hrs by flow cytometry relative to vehicle-treated. It counts as functional. In a few lines: as §2
Data set [17] deals with HeLa S3 (Homo sapiens). Kind of data set: Growth inhibition of human HeLaS-3 cells pretreated for 2 days measured after 2 days of compound wash out by Burker cell counter.
The species entered for data set [18] is Homo sapiens. Description: Cytostatic activity against human Cen3tel cells at 40 uM after 24 to 48 hrs compound added for every 24 hrs. It counts as functional, cell-based. In a few lines:
as §3

Sequence of Adenosine kinase (P55263 whole entry): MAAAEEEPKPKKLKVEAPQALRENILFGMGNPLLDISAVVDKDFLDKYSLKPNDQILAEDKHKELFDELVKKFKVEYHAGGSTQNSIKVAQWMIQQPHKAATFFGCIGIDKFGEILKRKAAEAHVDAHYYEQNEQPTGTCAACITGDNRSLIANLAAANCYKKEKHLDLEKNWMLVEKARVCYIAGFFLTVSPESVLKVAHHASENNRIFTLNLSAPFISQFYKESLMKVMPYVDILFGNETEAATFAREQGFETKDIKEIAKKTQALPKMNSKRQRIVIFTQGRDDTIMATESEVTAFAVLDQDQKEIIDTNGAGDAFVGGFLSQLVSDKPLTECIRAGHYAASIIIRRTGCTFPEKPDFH

On to `CCC1(c2ccc(CSc3ccccc3)cc2)Oc2ccccc2-n2cccc2C1=O` (racemic), for which, in [1], the Stability result is listed as “Stable”. In addition, the IC50 in [2] was 118 µM; in data set [7] it was 1200 nM; in [8], 50 µM; in data set [15], 34.2 µM. The molecule further had a GI50 in [3] of 1000 nM. The Activity in data set [4] is 90%; in [11], 44%; in data set [13] it was “Not toxic”; in data set [16], 70%. The result in data set [5], in data set [6], in [9] and in [18] was inactive. Moreover, the “growth inhibition (GI)” value in data set [10] was “Active”. Further, the Drug uptake result in [12] was “Active”. In addition, the inhibition in [14] was 15%. Further, in [17], the “growth inhibition (GI)” value is “inactive”.
